Assay results reported in ChEMBL document CHEMBL4028901, “Novel Antitubercular 6-Dialkylaminopyrimidine Carboxamides from Phenotypic Whole-Cell High Throughput Screening of a SoftFocus Library: Structure-Activity Relationship and Target Identification Studies” (J Med Chem, 2017).
≈ marks a conversion by molar mass, not a printed value.

System: Mycobacterium tuberculosis
Assay: Antibacterial activity against Mycobacterium bovis BCG grown in 7H9 medium after 6 days by resazurin-based fluorescent method
Type: functional
Conditions: variant bovis BCG, 144 h
Procedure, shortened: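 M. bovis BCG at 10⁵ CFU/ml in 7H9 with 0.025% tyloxapol and 2% glucose. Compounds tested as 10 two-fold dilutions from 50 μM. Incubated 6 days at 37 °C, then resazurin added for a further 48 h. Endpoint fluorescence read at excitation 530 nm, emission 590 nm.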

In the case of `CN1CCN(c2ccc(NC(=O)c3cc(N(CCCN)Cc4ccccc4)ncn3)cc2)CC1`, the MIC is reported as 18.6 µM (≈ 8.55 µg/mL).
